Rpn11 block: blocks the human proteasome subunit Rpn11; AID 588493; O00487; human 26S proteasome, Ub4-pepOG fluorescence polarization; 20S core pre-blocked with epoxomicin; actives 0.59% (n = 360,000); inhibition, % at 20 µM;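 active means inhibition at 20 µM, scaled to each plate's controls, above about 33%, limit read from the data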
HNF4A DNA FP: change in binding of human HNF4 alpha to DNA | HNF4a-FITC DNA binding, fluorescence polarization, 1 h | activity change, % at 10 µM | actives 0.3% (n = 360,000); in the data active means activity change above about 30%, passing the limit was not always enough
SENP1 FRET inh: blocks the human SENP1 SUMO protease catalytic domain; recombinant SENP1 catalytic domain, CyPet-SUMO1-YPet FRET cleavage; inhibition, % at 10 µM; actives 0.21% (n = 360,000); Q9P0U3;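 active means inhibition at least 30% at 10 µM, raw YFP signal under a set limit, fluorescence ratio 0.5 to 1.5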;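 further: 0% = enzyme with DMSO and 100% = no enzyme wells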
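System: Recombinant human SENP1 catalytic domain, His6-tagged | Incubation: Enzyme reaction for 50 min at room temperature, dark | Medium: Tris pH 8 with BME, BSA, NP40 and catalase | Also added: 25 nM SUMO1 FRET substrate | Compound: 10 µM single point, 0.5% DMSO | Measured by: FRET fluorescence in CFP and YFP emission channels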
TPT1 inh: inhibitors of Candida albicans tRNA 2'-phosphotransferase TPT1. recombinant caTPT1, FP RNA substrate dephosphorylation. inhibition, % at 5 µM. actives 0.81% (n = 300,000);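 active means inhibition above the mean of all tested compounds plus 3 SD, set per screening campaign, cut at about 24% in these data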;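 further: plate controls were DMSO alone for no effect and ferristatin control at 100 nM for full effect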
CSN deneddyl inh: inhibitors of human CSN-mediated cullin deneddylation; Purified CSN, SCF-Nedd8-OG deneddylation, fluorescence polarization; Q92905; actives 0.38% (n = 360,000); inhibition, % at 12.5 µM;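 active means pattern-corrected inhibition above about 35%, with an unprinted fluorescence ratio check between 0.5 and 1.5, limit read from the data, passing the limit was not always enough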;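 further: 0% = enzyme with substrate and 100% = substrate without enzyme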
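Assay system: HEK293T-derived human Csn5 enzyme; quantity: 0.24 nM enzyme; medium: Tris/NaCl/DTT buffer, pH 7.5; also added: substrate SCFSkp2-Nedd8OG, 10 nM; doses: 12.5 µM compound; schedule: 90 min reaction at room temperature; signal: FP; read-out: % inhibition of substrate cleavage by Csn5; benchmarks: substrate-only high control, full reaction low control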
ATG4B inh: inhibitors of human ATG4B cysteine protease. Q9Y4P1. ATG4B cleavage of LC3-PLA2, NBD-HPC fluorescence, 1 h. inhibition, % at 8.33 µM. actives 0.51% (n = 340,000)
TPT1 inh confirm: TPT1 (C. albicans) inhibition, confirmation. shares compounds with TPT1 inh. recombinant caTPT1, fluorescence polarization, RNase T1 coupled. inhibition, % at 5 µM. actives 74% (n = 2,400). AID 2149;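 active means inhibition above the primary screen limit, the mean inhibition of all tested compounds plus 3 SD, cut at about 25% in these data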
RNase T1 inh: RNase T1 inhibition in TPT1 counter-screen; inhibition, % at 5 µM; actives 83% (n = 2,400); shares compounds with TPT1 inh; RNase T1 cleavage, fluorescence polarization, 1536-well;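 active means inhibition above the solvent-only control well mean plus 3 SD, limit set per screening run, cut at about 23% in these data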;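 further: plate controls were DMSO wells with enzyme for no effect and wells without RNase T1 for full effect; inhibitors block cleavage so intact labeled substrate keeps polarization high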
Target sequence (P00651 whole entry, looked up): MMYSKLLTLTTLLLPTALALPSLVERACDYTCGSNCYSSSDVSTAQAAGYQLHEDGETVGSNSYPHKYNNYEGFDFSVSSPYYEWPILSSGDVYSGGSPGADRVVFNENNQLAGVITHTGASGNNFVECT
Rpn11 inh conf: Rpn11 inhibition confirmation, single concentration; shares compounds with Rpn11 block; purified human 26S proteasome, Ub4-pepOG fluorescence polarization; proteasome pretreated with epoxomicin; inhibition, % at 20 µM; actives 29% (n = 1,900); AID 602318
MMP-2 inh: counter-screen for RPN11 inhibitors: inhibition of human MMP-2; recombinant MMP-2, FRET peptide cleavage fluorescence; inhibition, % at 20 µM; actives 4% (n = 1,900); shares compounds with Rpn11 block;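 further: human MMP-2 activated beforehand with APMA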
Target sequence (P08253 whole entry, looked up): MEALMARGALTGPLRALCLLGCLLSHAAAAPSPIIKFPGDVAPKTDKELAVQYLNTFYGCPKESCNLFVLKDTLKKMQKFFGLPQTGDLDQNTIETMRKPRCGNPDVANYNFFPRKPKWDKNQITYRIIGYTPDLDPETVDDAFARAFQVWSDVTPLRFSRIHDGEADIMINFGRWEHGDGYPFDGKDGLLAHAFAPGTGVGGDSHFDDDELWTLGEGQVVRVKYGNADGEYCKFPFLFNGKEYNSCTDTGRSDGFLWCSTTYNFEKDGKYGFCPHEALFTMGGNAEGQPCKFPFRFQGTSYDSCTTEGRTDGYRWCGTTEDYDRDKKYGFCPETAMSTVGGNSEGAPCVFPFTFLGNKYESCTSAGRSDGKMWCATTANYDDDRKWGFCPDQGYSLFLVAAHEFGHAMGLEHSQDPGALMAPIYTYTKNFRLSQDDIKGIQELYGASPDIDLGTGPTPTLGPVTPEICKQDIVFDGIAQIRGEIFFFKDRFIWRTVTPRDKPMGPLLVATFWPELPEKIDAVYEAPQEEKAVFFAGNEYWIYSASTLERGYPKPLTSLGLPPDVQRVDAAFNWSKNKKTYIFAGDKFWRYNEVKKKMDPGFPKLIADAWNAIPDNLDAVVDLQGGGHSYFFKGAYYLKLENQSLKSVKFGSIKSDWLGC
Thrombin FP: counter-screen for RPN11 inhibitors: inhibition of bovine thrombin. shares compounds with Rpn11 block. bovine thrombin cleavage of Ub4-pepOG, fluorescence polarization. inhibition, % at 20 µM. actives 13% (n = 1,900). AID 602333;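 active means mean inhibition at least 40% at 20 µM, or signal 3 deviations below plate average, so some actives read negative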;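 further: plate controls were thrombin with DMSO for no effect and buffer wells lacking thrombin for full effect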
Starred values were filed as active, the others as inactive; nt = not tested or not shown; + = active, no number; ! = not confirmed by another sample. Most compounds without a hit are left out; they make up all but 2% or so of the library. Unless noted, no stated cut-off is given here; in the data, active means inhibition above about 40%; inactive means the rest.

SMILES	Rpn11 block	HNF4A DNA FP	SENP1 FRET inh	TPT1 inh	CSN deneddyl inh	ATG4B inh	TPT1 inh confirm	RNase T1 inh	Rpn11 inh conf	MMP-2 inh	Thrombin FP
CCOC(=O)CC1=C(C(=O)OCC)C(c2ccc(C)o2)C(C#N)=C(N)O1 (stereo not given)	-28.9	-10.8	-13.3	-25.3	-9.8	-6.9	nt	nt	nt	nt	nt
Cc1c([C@@H]2C[C@H]3CN(Cc4cccc(Cl)c4)C(=O)[C@]34CCCN24)cnn1C	44.6*	20.7	-2.4	31.6*	6.7	-8.3	33.9*	47.7*	38.4	-33.4	5.3
COc1cc(CC(=O)Nc2cc(S(=O)(=O)N3CCOCC3)ccc2N2CCCC2)cc(OC)c1OC	-4.8	-1.8	0.7	nt	-0.3	-4.2	nt	nt	nt	nt	nt
CN(C)c1ccc(/C=C/c2nc3ccccc3s2)cc1	49.1*	36.3*	-22.5	110.9*	17.8	8.8	113.3*	114.1*	32.1	-5.5	24.2
COc1ccc(/C=N/c2sc3c(c2C#N)CCN(Cc2ccccc2)C3)c(O)c1	nt	nt	nt	11.4	nt	nt	nt	nt	nt	nt	nt
Cc1[nH]c2ccccc2c1/C=C/C(=O)c1ccncc1	47.0*	12.9	-36.6	76.4*	8.5	-4.3	76.8*	86.5*	42.1*	-61.1	37.0
COc1ccc2[nH]c3c(c2c1)CCN1C(=O)C(CC(=O)NCCCn2ccnc2)C[C@H](C(=O)N2CCOCC2)[C@@]31C (stereo not given in full)	-2.8	-6.0	3.2	nt	0.5	nt	nt	nt	nt	nt	nt
CC1(c2cccc3ccccc23)OC(=O)c2ccccc21 (stereo not given)	-1.0	-1.8	3.4	nt	-2.7	3.4	nt	nt	nt	nt	nt
Cc1cccc(/C=N/c2sc3c(c2C#N)CCN(Cc2ccccc2)C3)c1O	50.5*	23.0	-44.5	57.9*	29.0	2.0	55.8*	68.6*	17.8	-10.8	-7.0
Cc1cc(C)nc(N/N=C/c2ccccc2Cl)n1	0.4	2.9	2.8	0.4	-0.1	-3.6	nt	nt	nt	nt	nt
COc1cc(/C=C2\CC/C(=C\c3cc(OC)c(O)c(OC)c3)C2=O)cc(OC)c1O	111.9*	25.0	-24.2	91.0*	123.7	21.4	95.0*	100.6*	88.6*	5.4	80.5*
CC(=O)c1cccc(-c2ccc3c(=O)[nH]c(Nc4ccccc4)cc3c2)c1	84.7*	11.6	-46.7	30.4*	54.6*	18.1	58.9*	71.0*	38.7	-16.7	-8.1
N#Cc1c(SCC(=O)Nc2nccs2)sc2c(O)cc(=O)[nH]c12	60.5*	-22.1	-15.5	79.0*	11.8	16.4	9.9	15.1	20.6	26.2	7.0
CC(C(=O)O)N1C(=O)CSc2ncccc21 (stereo not given)	-4.1	0.3	2.4	-3.2	-2.0	-15.7	nt	nt	nt	nt	nt
COc1ccc(S(N)(=O)=O)cc1C(=O)OCCCC(=O)c1ccccc1	7.0	5.3	-0.7	nt	-2.7	-58.6	nt	nt	nt	nt	nt
Nc1c(C(=O)N/N=C/c2cccnc2)oc2nc(-c3ccccc3)cc(-c3ccco3)c12	62.1*	23.1	-38.9	57.8*	-3.3	-7.4	100.4*	102.6*	-51.0	-80.7	+
O=C(/C=C\Nc1ccc2c(c1)OCO2)c1cccs1	11.0	6.1	-24.1	9.9	2.4	-3.5	nt	nt	nt	nt	nt
CC(=O)c1cccc(S(=O)(=O)N2CCC(C(=O)Oc3ccc(-c4nnco4)cc3)CC2)c1	-8.1	0.4	2.3	nt	-1.4	-6.7	nt	nt	nt	nt	nt
COc1ccc(/C=C2\SC(=S)N(CCCC(=O)Nc3cccc(C(=O)O)c3)C2=O)cc1OC	54.3*	25.4	-12.4	36.2*	17.4	10.4	50.3*	66.1*	83.4*	-38.2	66.3*
Cc1nnc(SCC(=O)Nc2ccc3c(c2)OCCO3)n1CC1CCCO1 (stereo not given)	-6.0	-5.0	2.9	-3.5	1.9	-8.0	nt	nt	nt	nt	nt
CN1CCN(C(=O)/C(=C/c2ccc(N(C)C)cc2)NC(=O)c2ccccc2)CC1	48.7*	-1.2	5.0	44.9*	23.7	-1.2	48.2*	58.1*	16.8	-7.1	5.3
Cc1cc(NC(=O)c2cc(-c3cccc(Cl)c3)on2)no1	2.3	-1.0	1.5	-1.5	0.1	0.8	nt	nt	nt	nt	nt
O=C(NN1C(=O)/C(=C/C=C/c2ccccc2)SC1=S)c1ccncc1	71.4*	78.6*	29.7	130.8*	20.3	1.5	34.5*	46.7*	-2.8	1.5	18.7
N#CCC(=O)NNC(=S)NC(=O)C(c1ccccc1)c1ccccc1	12.7	1.5	0.2	-3.0	-4.1	-12.3	nt	nt	nt	nt	nt
CC(=O)N1CCc2cc(N=NC3=C(O)CC(C)(C)CC3=O)ccc21	108.3*	66.0*	67.3*	26.8*	29.2	3.3	46.2*	56.9*	66.5*	-29.3	48.0*
SMILES	Rpn11 block	HNF4A DNA FP	SENP1 FRET inh	TPT1 inh	CSN deneddyl inh	ATG4B inh	TPT1 inh confirm	RNase T1 inh	Rpn11 inh conf	MMP-2 inh	Thrombin FP
CCCCNC(=O)C[C@@H]1C[C@@]2(C(=O)OC)CCCCC=C2N(Cc2ccc3c(c2)OCO3)C1=O	nt	-2.2	3.6	nt	1.7	nt	nt	nt	nt	nt	nt
Cc1ccc(C(=O)CSc2cc(C)[nH]c(=O)n2)cc1	60.0*	16.9	-33.0	28.1*	10.1	-15.4	38.8*	46.6*	48.6*	16.2	23.8
COc1c2c(c(OC)c3ccccc13)[C@]1(OC2)O[C@H](CCO)C[C@H](O)[C@H]1O	-5.6	-0.2	1.5	nt	-7.0	nt	nt	nt	nt	nt	nt
O=S(=O)(NCc1ccccc1)c1ccc(Br)c2nsnc12	6.0	3.1	11.1	-1.2	-1.6	-5.4	nt	nt	nt	nt	nt
CCOC(=O)CSc1nc2ccccc2n1C(=O)OCC	45.9*	22.3	-1.1	38.7*	8.7	-8.8	37.0*	47.4*	51.1*	-17.6	31.5
CCOc1cc(/C=C/C(=O)c2ccc(OC)c(CN3CCOCC3)c2)cc(Br)c1O	67.5*	5.2	-28.4	55.4*	20.8	-17.6	80.6*	85.9*	72.2*	2.2	79.9*
CCOc1ccc(S(=O)(=O)N(CC(=O)N/N=C/c2ccc(-c3ccc([N+](=O)[O-])cc3)o2)c2ccccc2)cc1	58.5*	-9.8	-18.4	38.6*	8.7	-4.6	39.3*	52.0*	43.5*	74.3*	18.6

Screens as filed in PubChem BioAssay.
